The target of the first experiment is IMP dehydrogenase (Escherichia coli). Kind of experiment: Ability to inhibit Inosine-5'-monophosphate dehydrogenase isolated from Escherichia coli.
Details: not given
As to `CCCc1nc(O)c2ncn(C3O[C@@H](COP(=O)(O)O)[C@H](O)[C@@H]3O)c2n1` (some centres undefined), the Ki (commonly a dissociation constant, usually derived from enzyme kinetics or from competition with a known ligand) came out at 190 µM. On to `COc1nc(O)c2ncn(C3O[C@@H](COP(=O)(O)O)[C@H](O)[C@@H]3O)c2n1` (some centres undefined), for which the Ki came to 46 µM.

The compound `Cc1nc(O)c2ncn(C3O[C@@H](COP(=O)(O)O)[C@H](O)[C@@H]3O)c2n1` (some centres undefined) had a Ki of 600 µM.

`O=P(O)(O)OC[C@@H]1OC(n2cnc3c(O)nc(Cl)nc32)[C@@H](O)[C@H]1O` (some centres undefined) showed a Ki of 120 µM.

Another experiment concerns the target T1, Inosine-5'-monophosphate dehydrogenase (Escherichia coli K-12, UniProt P0ADG7).
T1 sequence (P0ADG7 whole entry): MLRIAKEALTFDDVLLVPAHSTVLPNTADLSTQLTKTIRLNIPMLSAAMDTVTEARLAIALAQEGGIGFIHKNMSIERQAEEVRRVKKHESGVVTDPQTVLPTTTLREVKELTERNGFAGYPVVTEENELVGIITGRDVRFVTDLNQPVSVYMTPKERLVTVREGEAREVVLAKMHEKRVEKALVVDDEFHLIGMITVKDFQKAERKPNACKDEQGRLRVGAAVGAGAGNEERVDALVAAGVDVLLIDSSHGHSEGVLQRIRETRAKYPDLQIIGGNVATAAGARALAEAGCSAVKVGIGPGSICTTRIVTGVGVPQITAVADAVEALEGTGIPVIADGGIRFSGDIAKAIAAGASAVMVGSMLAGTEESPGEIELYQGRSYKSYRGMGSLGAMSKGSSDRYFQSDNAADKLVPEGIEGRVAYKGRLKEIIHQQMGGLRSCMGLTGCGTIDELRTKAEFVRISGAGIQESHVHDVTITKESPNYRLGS
Nature of the experiment: Ability to inhibit Inosine-5'-monophosphate dehydrogenase isolated from Escherichia coli. The note with it: read-out: I50. The method in brief: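 Crude E. coli IMP dehydrogenase (0–40% ammonium sulfate precipitate) in 0.05 M Tris pH 8.5 with 33.4 mM KCl, 1.5 mM glutathione, 0.8 mM NAD+ and 0.002 unit enzyme, run at 25 °C. NADH rise at 340 nm gave initial rates. I50 was read graphically at 50 µM IMP, with inhibitor levels bracketing 50%; duplicates agreed within 20%. Ki came from a competitive-equation fit over 10–75 µM IMP.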
For `CCCCCCCc1nc(O)c2ncn(C3O[C@@H](COP(=O)(O)O)[C@H](O)[C@@H]3O)c2n1` (some centres undefined), the IC50 was found to be 270 µM.

On to `O=[N+]([O-])c1cc(CSc2nc(O)c3ncn(C4O[C@@H](COP(=O)(O)O)[C@H](O)[C@@H]4O)c3n2)cc([N+](=O)[O-])c1` (some centres undefined), for which the IC50 was found to be 85 µM. In the case of `CCCCCCCCCc1nc(O)c2ncn(C3O[C@@H](COP(=O)(O)O)[C@H](O)[C@@H]3O)c2n1` (some centres undefined), the IC50 was found to be 160 µM. On the same count and under the same terms, as for `CCCCCCc1nc(O)c2ncn(C3O[C@@H](COP(=O)(O)O)[C@H](O)[C@@H]3O)c2n1` (some centres undefined), the figure is 580 µM; as for `COc1ccc(-c2nc(O)c3ncn(C4O[C@@H](COP(=O)(O)O)[C@H](O)[C@@H]4O)c3n2)cc1` (some centres undefined), 810 µM.

Regarding `O=P(O)(O)OC[C@@H]1OC(n2cnc3c(O)nc(Cc4ccccc4)nc32)[C@@H](O)[C@H]1O` (some centres undefined), the IC50 worked out at 770 µM. For the compound `O=P(O)(O)OC[C@@H]1OC(n2cnc3c(O)nc(Cc4cccnc4)nc32)[C@@H](O)[C@H]1O` (some centres undefined), the IC50 stood at 430 µM. The same measure, in the same setting: for `O=P(O)(O)OC[C@@H]1OC(n2cnc3c(O)nc(-c4ccccc4)nc32)[C@@H](O)[C@H]1O` (some centres undefined) the value was above 1000 µM; for `O=P(O)(O)OC[C@@H]1OC(n2cnc3c(O)nc(SCc4ccccc4Cl)nc32)[C@@H](O)[C@H]1O` (some centres undefined), 72 µM. For `O=[N+]([O-])c1cccc(CSc2nc(O)c3ncn(C4O[C@@H](COP(=O)(O)O)[C@H](O)[C@@H]4O)c3n2)c1` (some centres undefined), the IC50 stood at 33 µM. For the compound `CCCCCCCCc1nc(O)c2ncn(C3O[C@@H](COP(=O)(O)O)[C@H](O)[C@@H]3O)c2n1` (some centres undefined), the IC50 worked out at 680 µM. Take `CCCCCCCCCCc1nc(O)c2ncn(C3O[C@@H](COP(=O)(O)O)[C@H](O)[C@@H]3O)c2n1` (some centres undefined): the IC50 is 150 µM.

`O=P(O)(O)OC[C@@H]1OC(n2cnc3c(O)nc(-c4cccnc4)nc32)[C@@H](O)[C@H]1O` (some centres undefined): the IC50 was above 1000 µM. As to `O=P(O)(O)OC[C@@H]1OC(n2cnc3c(O)nc(/C=C/c4ccccc4)nc32)[C@@H](O)[C@H]1O` (some centres undefined), the IC50 was determined as 69 µM. In the case of `O=[N+]([O-])c1ccc(CSc2nc(O)c3ncn(C4O[C@@H](COP(=O)(O)O)[C@H](O)[C@@H]4O)c3n2)cc1` (some centres undefined), the IC50 was 56 µM.
